DAGLB inhibitor: DAGLB lipase inhibitors, primary screen, biochemical, fluorescence, HTS | Diacylglycerol lipase-beta (Homo sapiens), Q8NCG7 | HEK293T DAGLB membrane lysate, EnzChek fluorogenic substrate | inhibition, % at 5.17 µM | 0.059% of 340,000 active | AID 504411, 2011; in the data active means inhibition above about 34%;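 further: 0% = enzyme with vehicle and 100% = wells lacking enzyme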
LEDGF integ inh: blockers of LEDGF/p75-dependent integrase strand transfer – biochemical, TR-FRET, high throughput, primary screen. HIV-1 integrase (with human LEDGF/p75). inhibition, % at 3.7 µM. 0.64% of 370,000 active. AID 743269, 2014. TR-FRET IN-LEDGF/p75 DNA integration, Eu/Cy5;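 active means inhibition above the screen-wide mean plus 3 SD, cut at about 13% in these data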;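 further: signal is the Cy5 over europium emission ratio at 671 and 618 nm; 0% = plate median of compound wells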
rCAG RNA binder: binders of r(CAG) RNA repeats, primary screen, biochemical, fluorescence. r(CAG) RNA repeat, TO-PRO-1 dye displacement fluorescence. inhibition, % at 3 µM. 1.3% of 370,000 active. AID 651821, 2012;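 active means inhibition above the plate cutoff, the mean of all test compounds on that plate plus 3 SD, cut at about 35% in these data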;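 further: 0% = DMSO alone and 100% = 100 µM mitoxantrone as full dye displacement; higher means more dye released from RNA so lower well fluorescence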
HTRA1 inh: HTRA1 serine protease inhibitors, primary screen, biochemical, fluorescence polarization, HTS; Q92743; recombinant HTRA1, FP-rhodamine activity-based probe; inhibition, % at 5.96 µM; 0.5% of 340,000 active; in the data active means inhibition above about 36%;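 further: 0% = enzyme with DMSO and 100% = wells lacking enzyme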
Target sequence (Q92743 whole entry, looked up): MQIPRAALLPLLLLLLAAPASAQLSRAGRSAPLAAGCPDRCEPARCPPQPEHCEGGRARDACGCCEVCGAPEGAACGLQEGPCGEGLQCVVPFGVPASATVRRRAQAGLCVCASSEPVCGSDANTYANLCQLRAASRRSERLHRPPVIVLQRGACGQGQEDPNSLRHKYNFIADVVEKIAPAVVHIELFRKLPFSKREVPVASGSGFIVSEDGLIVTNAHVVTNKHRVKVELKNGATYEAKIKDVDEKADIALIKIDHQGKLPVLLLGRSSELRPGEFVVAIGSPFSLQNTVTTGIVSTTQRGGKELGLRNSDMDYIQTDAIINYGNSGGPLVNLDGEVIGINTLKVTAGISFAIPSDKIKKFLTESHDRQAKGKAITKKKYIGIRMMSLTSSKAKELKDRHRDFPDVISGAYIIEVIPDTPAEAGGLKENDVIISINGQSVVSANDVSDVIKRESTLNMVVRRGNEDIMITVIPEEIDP
PRMT1 FP inh: PRMT1 methyltransferase inhibitors, primary screen, biochemical, fluorescence polarization; recombinant PRMT1, activity-based probe fluorescence polarization; inhibition, % at 2.79 µM; 1.3% of 370,000 active;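 active means inhibition above about 21% made by adding two undisclosed values, limit read from the data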
ABHD4 inh: ABHD4 inhibitors, primary screen, biochemical, fluorescence polarization, mouse; (Lyso)-N-acylphosphatidylethanolamine lipase (Mus musculus), Q8VD66; purified mABHD4, FP-Rh probe fluorescence polarization; inhibition, % at 8.92 µM; 0.54% of 370,000 active;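 active means inhibition exceeding the mean over every tested compound plus 3 SD, cut at about 30% in these data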;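 further: 0% = plate median of compound wells and 100% = S159A mutant with DMSO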
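Assay system: wild-type mouse ABHD4 protein; compound: single nominal dose of 8.92 µM, 0.89% DMSO final; schedule: 45 min + 60 min at 25 °C; measured by: FP readout, ex 525 nm / em 598 nm; evaluation: % inhibition of FP-Rh probe binding versus controls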
rCAG bind conf: small molecules binding CAG repeat RNA – biochemical, fluorescence, confirmation | shares compounds with rCAG RNA binder | r(CAG) RNA repeat, TO-PRO-1 dye displacement fluorescence | inhibition, % at 3 µM | 70% of 4,300 active | AID 652065, 2013;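 active means inhibition above a per-plate cutoff, the mean inhibition of sample wells plus 3 SD, cut at about 35% in these data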;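 further: loss of TO-PRO-1 fluorescence as compound displaces dye from 1x1 AA loop RNA; 0% = DMSO only wells and 100% = 100 µM mitoxantrone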
DNA CAG counter: displacement of TO-PRO-1 from CAG DNA duplex, counter-screen for rCAG RNA repeat binder project, biochemical, fluorescence, TO-PRO-1 dye, d(CAG) DNA oligo; d(CAG) DNA oligo TO-PRO-1 dye displacement; 94% of 4,300 active; inhibition, % at 3 µM; shares compounds with rCAG RNA binder;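 active means inhibition above its plate's cutoff, the mean test-well inhibition plus 3 SD, cut at about 4.8% in these data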;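 further: 0% = DNA dye mix with DMSO and 100% = 100 µM mitoxantrone; hits displace the dye from DNA and so lower well fluorescence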
* = called active by the depositor. This is a sample that favours compounds with a hit; in the whole collection about 3.2% have one here.

`CCc1ccc(N=C2NC(=O)/C(=C/c3cc(Br)c(OCC(=O)O)c(OC)c3)S2)cc1` gave DAGLB inhibitor 12, LEDGF integ inh 0, rCAG RNA binder 57*, HTRA1 inh -11, PRMT1 FP inh -3, ABHD4 inh -12, rCAG bind conf 56* and DNA CAG counter 19*.
`COc1ccc(/C=C2\S/C(=N/S(=O)(=O)c3cccs3)NC2=O)cc1` gave DAGLB inhibitor 8, LEDGF integ inh -1, rCAG RNA binder 73*, HTRA1 inh -13, PRMT1 FP inh 0, ABHD4 inh -22, rCAG bind conf 50* and DNA CAG counter 16*.
Screening O=C(CSc1nc(O)cc(=O)n1-c1ccccc1)Nc1nc2ccccc2s1 returned DAGLB inhibitor 20, LEDGF integ inh 2, rCAG RNA binder 44*, HTRA1 inh -133, PRMT1 FP inh 7, ABHD4 inh -11, rCAG bind conf 52* and DNA CAG counter 19*.
Screening Cc1c(C(=O)O)cccc1-c1ccc(/C=C2/NC(=O)N(c3ccccc3)C2=O)o1 returned DAGLB inhibitor 0, LEDGF integ inh -12, rCAG RNA binder 10, HTRA1 inh -9, PRMT1 FP inh 11 and ABHD4 inh 6.
COc1ccc(CN(C)S(=O)(=O)c2nnc(NC(=O)c3cccc(OC)c3)s2)cc1 was read as DAGLB inhibitor 3, LEDGF integ inh 0, rCAG RNA binder 67*, HTRA1 inh -43, PRMT1 FP inh -3, ABHD4 inh -25, rCAG bind conf 58* and DNA CAG counter 23*.
Screening O=C(c1cc(Br)c(Br)s1)N1CCN(C/C=C/c2ccccc2)CC1 returned DAGLB inhibitor -5, LEDGF integ inh -1, rCAG RNA binder 36*, HTRA1 inh -32, PRMT1 FP inh 0, ABHD4 inh 3, rCAG bind conf 3 and DNA CAG counter 3.
For Cc1ccc(NS(=O)(=O)c2ccc(Cl)c(C(=O)Nc3ccccc3-c3nc4ccccc4[nH]3)c2)cc1C the results were DAGLB inhibitor -5, LEDGF integ inh 3, rCAG RNA binder 47*, HTRA1 inh -137, PRMT1 FP inh -3, ABHD4 inh -199, rCAG bind conf 42* and DNA CAG counter 24*.
For CCOc1ccc(CCN2C(=O)C(=O)N([C@@H](CC(C)C)CN3CCC[C@H]3CN3C(=O)C(=O)NC[C@@H]3Cc3ccc(O)cc3)C[C@@H]2CC(C)C)cc1 the results were LEDGF integ inh -5, rCAG RNA binder 2, PRMT1 FP inh 1 and ABHD4 inh 4.
For Cc1ccccc1C(=O)OC1OC(=O)C(Cl)=C1Nc1ccc(C(=O)O)cc1 (stereo unspecified) the results were DAGLB inhibitor -1, LEDGF integ inh -4, rCAG RNA binder 2, HTRA1 inh 2, PRMT1 FP inh 3 and ABHD4 inh -3.
`O=C(NNS(=O)(=O)c1cccc(Cl)c1)c1cc(-c2ccc(F)cc2)nc2ccccc12` gave DAGLB inhibitor 0, LEDGF integ inh -5, rCAG RNA binder 44*, HTRA1 inh -27, PRMT1 FP inh 2, ABHD4 inh -17, rCAG bind conf 44* and DNA CAG counter 15*.
CCCCc1ccc(S(=O)(=O)NC(=O)C2(C)CCN2C(=O)C/C=C/c2ccccc2)cc1 (stereo unspecified) was read as LEDGF integ inh 0, rCAG RNA binder 58*, PRMT1 FP inh 1, ABHD4 inh 15, rCAG bind conf 55* and DNA CAG counter 18*.
